Assay outcomes from PubChem BioAssay.
Tn7 DDE FP: DD(E)-Tn7 binding inhibition, primary FP screen. P02675. FP displacement of FITC-Tn7 peptide from fibrin DD(E); 0% = median of compound wells per plate. inhibition, % at 8.3 µM. hit rate 0.13% among 370,000. AID 720508;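 active = inhibition above the mean of compounds falling within the control limits plus 3 SD of them, cut at about 14% in these data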;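 note: 0% = plate median of compound wells and 100% = 10 µM Aha-Tn7 peptide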
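System: human fibrin DD(E); quantity: Fibrin-DD(E) at 2 µM final; also added: fluorescent Tn7 probe at 0.1 µM; compound dosing: single nominal test concentration of 8.3 µM per compound; schedule: 10 min preincubation, 3 h with tracer, room temperature; detection: fluorescence polarization of the labelled Tn7 tracer; repeats: one replicate per compound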
NRP1-CendR mod: NRP-1/CendR interaction modulation | FAM-RPARPAR peptide binding to NRP-1, fluorescence polarization | inhibition, % at 25 µM | hit rate 0.85% among 360,000 | O14786;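 active = inhibition or corrected inhibition above about 18%, plus a signal ratio from 0.5 to 1.5, limit read from the data, passing the limit was not always enough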
PLCg1 inh: inhibitors of human phospholipase C gamma1. purified PLC-gamma1, fluorogenic substrate, fluorescence. inhibition, % at 12.2 µM. hit rate 0.84% among 370,000; in the data active = inhibition above about 9.5%
PLCb3 inh: blocks human PLC-beta3 enzyme activity. Q01970. Purified PLC-beta3, fluorogenic substrate, fluorescence. inhibition, % at 12.2 µM. hit rate 0.18% among 370,000. AID 720704;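 note: 0% = median of compound wells on plate and 100% = full blocker control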
Tn6 DDE FP: inhibitors of Tn6 peptide binding to human fibrin DD(E); P02675; Fibrin DD(E) TRITC-Tn6 fluorescence polarization displacement; inhibition, % at 8.3 µM; hit rate 0.21% among 370,000;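 active = inhibition above a per-campaign cutoff: mean of compounds within control limits plus 3 SD, cut at about 15% in these data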;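 note: 0% = median of all compound wells on the plate and 100% = blocking peptide control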
proKLK7 act: activates the human kallikrein-7 zymogen; P49862; purified proKLK7, EDANS-DABCYL substrate fluorescence; 100% is mature enzyme control, 0% vehicle; activation, % at 7 µM; hit rate 0.9% among 370,000; AID 652039;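 active = activation above the mean of all tested compounds plus 3 SD, computed per campaign excluding outliers beyond control limits, cut at about 13% in these data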
Target sequence (P49862 whole entry, looked up): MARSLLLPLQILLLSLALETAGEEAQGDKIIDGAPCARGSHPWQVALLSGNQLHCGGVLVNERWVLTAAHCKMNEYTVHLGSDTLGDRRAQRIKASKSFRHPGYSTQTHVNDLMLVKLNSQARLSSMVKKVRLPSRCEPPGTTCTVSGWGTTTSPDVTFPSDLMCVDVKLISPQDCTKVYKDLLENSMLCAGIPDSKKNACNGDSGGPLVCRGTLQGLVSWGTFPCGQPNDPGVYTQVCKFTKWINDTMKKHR
PLCg1 ctr: inhibits human PLC-gamma1 in PLC-beta3 counter-screen. shares compounds with PLCg1 inh. purified PLC-gamma1, fluorogenic substrate, fluorescence. inhibition, % at 12.3 µM. hit rate 3.1% among 3,300. AID 743258; in the data active = inhibition above about 9.5%
PLCbeta3 conf: human PLC-beta3 inhibition, confirmation; shares compounds with PLCg1 inh; purified PLC-beta3, fluorogenic substrate fluorescence; inhibition, % at 12.3 µM; hit rate 1% among 3,300; AID 743261
* = called active by the depositor. Hits are enriched below; roughly 3% of the tested compounds scored in any of these assays. Cut-off read from the data, not from the text of the source, unless noted: active = inhibition above about 11%; inactive = the rest.

`CC(=O)Nc1nnc(SCC(=O)NCCOc2ccccc2)s1` gave Tn7 DDE FP -11, NRP1-CendR mod -3, PLCg1 inh 9.9*, PLCb3 inh 2, Tn6 DDE FP 6, proKLK7 act 0, PLCg1 ctr -5 and PLCbeta3 conf 0.
Cc1ccccc1NS(=O)(=O)c1ccc2c3c(cccc13)C(=O)N2C was read as Tn7 DDE FP 2, NRP1-CendR mod 12, PLCg1 inh -80, PLCb3 inh -146, Tn6 DDE FP 6 and proKLK7 act 3.
For O=C(c1ccccc1)N1CCN(c2ccc([N+](=O)[O-])c(NCc3cccnc3)c2)CC1 the results were Tn7 DDE FP 3, NRP1-CendR mod 2, PLCg1 inh 9.7*, PLCb3 inh 0, Tn6 DDE FP -12, proKLK7 act 0, PLCg1 ctr -1 and PLCbeta3 conf 0.
COC(=O)[C@]12C[C@H](CC(=O)NCc3cccc4ccccc34)C(=O)N(CCC3=CCCCC3)C1=C[C@H](C(C)C)O[C@@H]2C1CC1 was read as Tn7 DDE FP 2, PLCg1 inh 0, PLCb3 inh 1, Tn6 DDE FP -2 and proKLK7 act 1.
Screening COc1cccc(NC(=O)Nc2c(-c3ccc(C)cc3)nc3ncccn23)c1 returned Tn7 DDE FP 3, PLCg1 inh -299, PLCb3 inh -368, Tn6 DDE FP -2 and proKLK7 act -3.
Screening O=C(COC(=O)/C=C/c1ccccc1[N+](=O)[O-])Nc1ccc(OC(F)F)cc1 returned Tn7 DDE FP -1, NRP1-CendR mod -3, PLCg1 inh 11*, PLCb3 inh 1, Tn6 DDE FP -2, proKLK7 act -1, PLCg1 ctr -5 and PLCbeta3 conf -3.
For O=C(CN1C2=NCCCN2c2ccccc21)c1ccc([N+](=O)[O-])cc1 the results were Tn7 DDE FP -10, NRP1-CendR mod 0, PLCg1 inh 9.6*, PLCb3 inh 8, Tn6 DDE FP 6, proKLK7 act -1, PLCg1 ctr -5 and PLCbeta3 conf -2.
For Cc1ccc(S(=O)(=O)N2CCC(C(=O)N3Cc4ccccc4C3)CC2)cc1 the results were Tn7 DDE FP -4, NRP1-CendR mod 12, PLCg1 inh 10*, PLCb3 inh 2, Tn6 DDE FP 2, proKLK7 act 0, PLCg1 ctr -5 and PLCbeta3 conf -1.
Screening O=C(/C=C/c1cccs1)Nc1ccc([N+](=O)[O-])cc1 returned Tn7 DDE FP -4, NRP1-CendR mod -1, PLCg1 inh 12*, PLCb3 inh 5, Tn6 DDE FP -5, proKLK7 act 0, PLCg1 ctr 5 and PLCbeta3 conf 6.
Screening CCOC(=O)C1CCCN(c2c(NCCCN(C)Cc3ccccc3)c(=O)c2=O)C1 (configuration not stated) returned Tn7 DDE FP -1, NRP1-CendR mod 0, PLCg1 inh -1, PLCb3 inh 1, Tn6 DDE FP -7 and proKLK7 act 0.
Screening COc1ccc(CCNC(=O)c2cc(-c3ccco3)nc3ccccc23)cc1 returned Tn7 DDE FP 0, PLCg1 inh -17, PLCb3 inh -54, Tn6 DDE FP -8 and proKLK7 act -1.
Screening CCOC(=O)C(C)c1c(C)[nH]c(=S)[nH]c1=O (configuration not stated) returned Tn7 DDE FP -6, NRP1-CendR mod 9, PLCg1 inh 11*, PLCb3 inh 9, Tn6 DDE FP 6, proKLK7 act 0, PLCg1 ctr -3 and PLCbeta3 conf -7.
For CC(C)Cc1ccc(S(=O)(=O)Nc2cccnc2)cc1 the results were Tn7 DDE FP -4, NRP1-CendR mod 9, PLCg1 inh 9.8*, PLCb3 inh 0, Tn6 DDE FP -2, proKLK7 act 0, PLCg1 ctr -5 and PLCbeta3 conf -8.
Screening N/C(=N\O)c1ccc(N2CCN(c3ncccc3C(F)(F)F)CC2)nc1 returned Tn7 DDE FP 0, NRP1-CendR mod 10, PLCg1 inh 5, PLCb3 inh -5, Tn6 DDE FP 1 and proKLK7 act -1.
For N=c1c2c(-c3ccccc3)c(-c3ccccc3)n(Cc3ccccc3)c2ncn1C1CCOCC1 the results were Tn7 DDE FP 3, PLCg1 inh 2, PLCb3 inh -6, Tn6 DDE FP 5 and proKLK7 act 0.
Screening CCOc1ccc(-n2nnnc2SCC(=O)Nc2ccc(NC(C)=O)cc2)cc1 returned Tn7 DDE FP 3, NRP1-CendR mod -6, PLCg1 inh 0, PLCb3 inh -1, Tn6 DDE FP 5 and proKLK7 act 0.
`CCCC[C@H]1C2CC(OC(=O)Nc3cccc(Br)c3)C(C2)[C@H]2CCCCN21` (some centres not stated) gave Tn7 DDE FP -4, PLCg1 inh 0, PLCb3 inh -6, Tn6 DDE FP 0 and proKLK7 act 0.
Nc1[nH]c2cc(C(F)(F)F)ccc2c1C(=O)NC1CCCCC1 was read as Tn7 DDE FP -3, PLCg1 inh 1, PLCb3 inh 4, Tn6 DDE FP 4 and proKLK7 act 1.
`CCOc1ccc(-c2cc(N)n(S(=O)(=O)c3ccc(OC)c(OC)c3)n2)cc1` gave Tn7 DDE FP -4, NRP1-CendR mod -2, PLCg1 inh 4, PLCb3 inh 11*, Tn6 DDE FP -3, proKLK7 act 0, PLCg1 ctr 0 and PLCbeta3 conf -7.
`COc1cc2ccccc2cc1C(=O)Nc1nccs1` gave Tn7 DDE FP -1, NRP1-CendR mod 1, PLCg1 inh -24, PLCb3 inh -28, Tn6 DDE FP 7 and proKLK7 act 0.
Cn1c(N)c(C(=O)CSc2nc3ccccc3c(=O)n2Cc2ccccc2)c(=O)n(C)c1=O was read as Tn7 DDE FP -1, NRP1-CendR mod 3, PLCg1 inh 11*, PLCb3 inh 5, Tn6 DDE FP 5, proKLK7 act -1, PLCg1 ctr -5 and PLCbeta3 conf -4.
For CCOC(=O)COc1ccc(S(=O)(=O)N2CCN(c3ccc(OC)cc3)CC2)cc1 the results were Tn7 DDE FP 1, NRP1-CendR mod 3, PLCg1 inh 9.5*, PLCb3 inh -2, Tn6 DDE FP 0, proKLK7 act 0, PLCg1 ctr 1 and PLCbeta3 conf 2.
